According to paper PMC8276234 (Journal of medicinal chemistry, 2019):

Assays:
D54 cells = test: Clonogenic survival assay with ionizing radiation; type: cell-based; conditions: 1 μM, 0-6 Gy
How it was run: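 D54 monolayer cells (37 °C, 5% CO2, mycoplasma-tested, STR-authenticated) were irradiated at 0, 1, 2, 4 or 6 Gy and plated immediately at 200, 200, 400, 600 and 1000 cells/well. Test compounds (1 μM), reference inhibitor (0.05 μM) or DMSO were added. After 10–12 days, colonies were stained with 0.1% crystal violet.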

b’ domain of PDI = b’ domain of PDI (Homo sapiens, UniProt P07237); test: ANS spectral scan; type: binding; conditions: 5 μM PDI, 100 μM compound
b’ domain of PDI, sequence (P07237 18-508): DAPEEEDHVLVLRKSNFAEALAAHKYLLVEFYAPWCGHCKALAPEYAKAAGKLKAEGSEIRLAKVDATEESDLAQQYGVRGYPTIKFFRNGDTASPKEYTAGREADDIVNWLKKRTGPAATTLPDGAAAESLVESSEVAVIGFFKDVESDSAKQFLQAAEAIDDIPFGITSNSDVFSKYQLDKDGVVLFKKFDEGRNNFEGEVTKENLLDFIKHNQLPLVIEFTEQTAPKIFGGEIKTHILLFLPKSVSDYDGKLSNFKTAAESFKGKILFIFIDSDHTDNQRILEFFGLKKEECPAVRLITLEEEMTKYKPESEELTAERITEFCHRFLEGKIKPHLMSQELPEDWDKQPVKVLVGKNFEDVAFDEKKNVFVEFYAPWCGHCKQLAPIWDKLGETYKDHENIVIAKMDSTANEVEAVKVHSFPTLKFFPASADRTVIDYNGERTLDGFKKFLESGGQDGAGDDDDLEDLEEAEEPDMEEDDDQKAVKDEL
How it was run: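 Human PDI was preincubated with 100 μM compound or matching DMSO in TBS at 37 °C for 1 h. ANS was then added, followed by 20 min in the dark at 25 °C. Fluorescence spectrum: Ex 370 nm, Em 400–700 nm.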

GBM cell = test: Combination with As2O3, GBM cell proliferation; type: cell-based
U87MG = test: MTT growth inhibition assay, U87MG; type: cell-based, human; conditions: read-out: IC50, cytotoxicity U87MG, 72 hours, listed as 6 (BAP2)
How it was run: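 U87MG seeded at 5000 cells/well, incubated overnight at 37 °C and 5% CO2, then given test compound or vehicle for 72 h. MTT (3 mg/mL) was added for 4 h at 37 °C. Formazan was dissolved in DMSO with 15 min shaking at room temperature and read at 570 nm. Inhibition was calculated as [1-(At-Ab)/(Ac-Ab)]×100 against untreated and blank wells.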

PDI = PDI (Homo sapiens, UniProt P07237); test: PDI reductase assay after competition with N-acetyl cysteine; type: biochemical; conditions: compound 40 μM; 0, 1, 2 or 5 mM NAC; listed as BAP2
PDI, sequence (P07237 18-508): as above
How it was run: (§1)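 N-terminal His-tagged human PDI was expressed in E. coli BL21(DE3) pLysS with 1 mM IPTG for 4 h at 37 °C. It was purified on Ni-NTA and dialyzed into 100 mM sodium phosphate, 2 mM EDTA, pH 7.0. PDI (0.4 μM) was preincubated 1 h with compound in phosphate/EDTA buffer with 8 μM DTT. DTT (500 μM) and bovine insulin (130 μM) were then added at room temperature. Aggregation was read at 620 nm. Percent activity came from the 0–80 min change, corrected for DTT alone.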

GRP78 = test: Western blot, GRP78 expression; type: cell-based, human; conditions: U87MG cells; 20 μM (PACMA31 1.0 μM), 24 hours
How it was run: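 Treated U87MG cells were lysed by sonication in Tris/NaCl/Triton X-100/SDS buffer (pH 7.4) and spun at 13,500×g, 4 °C, 10 min. Protein was quantified by BCA. 30 μg per lane ran on 10% gels and transferred to PVDF. Primary antibodies were applied overnight at 4 °C. Fluorescent secondaries were imaged.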

wild-type PDI = wild-type PDI (Homo sapiens, UniProt P07237); test: Thermal shift assay, wild-type PDI; type: binding; conditions: recombinant PDI, dose-dependent, up to 100 μM
wild-type PDI, sequence (P07237 18-508): as above
How it was run: (§2)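 Purified PDI (wild-type, C53S/C397S or H256A; 0.5 mg/mL in 50 mM Tris, pH 7.0) was mixed with compound in DMSO and ROX dye. Samples were heated from 25 to 99 °C at 1 °C/min. Boltzmann melting temperature was compared with the 5% DMSO control.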

A172 cells [1] = test: Wound healing assay; type: cell-based, human; conditions: 24 hours, BAP2 at 10 μM
How it was run: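 A172 cells were seeded at 50,000/well, grown overnight, then kept in serum-free DMEM for 24 h. A scratch was made and compounds added. Cells grew 24 h, until DMSO-control scratches closed, then were Giemsa-stained and imaged at 10X.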

H256A PDI [2] = target: T1, H256A PDI (Homo sapiens, UniProt P07237, H256A); test: PDI reductase assay, H256A mutant PDI; type: biochemical; conditions: 10 μM
T1 sequence (P07237 18-508 H256A): as the sequence (P07237 18-508) above, with H239A counted along it
How it was run: as §1

A172 cells [3] = test: Transwell migration assay; type: cell-based, human; conditions: 4 hours, 30 μM
How it was run: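 Treated A172 cells (1 x 10^5) were seeded into inserts with 8.0 µm PET membranes in serum-free medium. The lower well held DMEM with 10% FBS, and FBS-free wells served as control. After 4 h, cells were Giemsa-stained and 5 fields per well were imaged at 10X.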

C53S/C397S PDI = C53S/C397S PDI (Homo sapiens, UniProt P07237, C397S/C53S); test: Thermal shift assay, C53S/C397S PDI; type: binding; conditions: 100 μM
C53S/C397S PDI, sequence (P07237 18-508 C53S/C397S): as the sequence (P07237 18-508) above, with C36S, C380S counted along it
How it was run: as §2

H256A PDI [4] = target: T1, H256A PDI; test: Thermal shift assay, H256A PDI; type: binding; conditions: 100 μM
How it was run: as §2

effect on ANS fluorescence (b’ domain of PDI): hindered the ability of ANS to fluoresce
activity after competition with N-acetyl cysteine (NAC) (PDI): unaffected by up to 5 mM NAC
increase of melting temperature (wild-type PDI): more than 1 °C
activity against H256A mutant PDI (H256A PDI [2]): abolished upon mutation
stabilization (thermal shift) in the C53S/C397S mutant (C53S/C397S PDI): but not the C53S/C397S mutant
stabilization (thermal shift) in the H256A mutant (H256A PDI [4]): abolished
SMILES: N#Cc1cccc(/C=C/C(=O)c2ccc(O)cc2)c1 [Compound 6, (E)-3-(3-(4-Hydroxyphenyl)-3-oxoprop-1-en-1-yl)benzonitrile]
synergy with ionizing radiation (IR) (D54 cells): synergized with IR
inhibition of GBM cell proliferation in combination with As2O3 (GBM cell): synergistically
IC50 (U87MG): 10.3 ± 2.3 µM
expression of GRP78 (GRP78): increase in expression of GRP78
wound healing / cell migration (A172 cells [1]): inhibited wound healing
transwell migration (A172 cells [3]): inhibited migration
